Assay results from ChEMBL document CHEMBL1151860, “Asymmetric synthesis and biological evaluation of Danshensu derivatives as anti-myocardial ischemia drug candidates” (Bioorg Med Chem, 2009).
Calls of active or inactive are those of the source. The calls are words filed in the database; no cut-off is given here.

Assays:
[1] = organism: Rattus norvegicus; test: Cytoprotective effect against hypoxia-induced Sprague-Dawley rat NRVM assessed as increase in cell viability pretreated for 12 hrs before hypoxia induction at 1 umol/L measured after 5 hrs by MTT assay relative to control; assay type: functional
How it was run: (§1)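 Neonatal rat ventricular myocytes were obtained by trypsin digestion, preplated for 2 h, then seeded at 1 × 10⁶ cells/ml in DMEM with 10% FBS, penicillin/streptomycin and 5-bromo-deoxyuridine at 37 °C, 5% CO₂. After 48 h they were given compound for 12 h, then 5 h hypoxia. Viability was read by MTT and damage by LDH leakage; means SE.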

[2] = organism: Rattus norvegicus; test: Cytoprotective effect against hypoxia-induced Sprague-Dawley rat NRVM assessed as decrease in LDH leakage pretreated for 12 hrs before hypoxia induction at 1 umol/L relative to control; assay type: functional; how it was run: as §1
[3] = organism: Rattus norvegicus; test: Antioxidant activity against hypoxia-induced lipid peroxidation in Sprague-Dawley rat NRVM assessed as decrease in malondialdehyde content at 1 umol/l relative to hypoxia control; assay type: functional
[4] = organism: Rattus norvegicus; test: Cytoprotective effect against hypoxia-induced Sprague-Dawley rat NRVM assessed as decrease in cellular damage pretreated for 12 hrs before hypoxia induction at 1 umol/L; assay type: functional
[5] = test system: Rattus norvegicus; test: Cardioprotective effect in Sprague-Dawley rat myocardial infarction model assessed as decrease in serum malondialdehyde level at 15 to 60 mg/kg, ip treated 7 days before myocardial infarction surgery and after 2 days once daily; assay type: functional, organism-based
How it was run: (§2)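 Male Sprague-Dawley rats (230–250 g) were anaesthetised with chloral hydrate (60 mg/kg ip), intubated and ventilated, and the left coronary artery ligated; sham rats were not ligated. Drug at 15, 30 or 60 mg/kg ip was given once daily from 7 days before to 2 days after surgery. Serum LDH, CK, SOD and MDA were measured by diagnostic kit; means SE, n = 6, P < 0.05.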

[6] = Antiapoptotic activity against hypoxia-induced Sprague-Dawley rat NRVM assessed as decrease in bax protein level at 1 umol/l by Western blot analysis; assay type: functional
[7] = Antiapoptotic activity against hypoxia-induced Sprague-Dawley rat NRVM assessed as increase in bcl2 mRNA level at 1 umol/l by RT-PCR; assay type: functional
[8] = test system: Rattus norvegicus; test: Cardioprotective effect in Sprague-Dawley rat myocardial infarction model assessed as decrease in infarct size at 30 mg/kg, ip treated 7 days before myocardial infarction surgery and after 2 days once daily by TTC staining; assay type: functional, organism-based; set-up: dose 30 mg/kg; details: Myocardium
How it was run: (§3)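 Male Sprague-Dawley rats (230–250 g), anaesthetised with 7% chloral hydrate (60 mg/kg ip), intubated and ventilated; left coronary artery ligated (sham: no ligation). Five randomised groups: MI, sham, MI plus drug at 15, 30 or 60 mg/kg ip once daily. Hearts excised 2 days post-ligation, ventricles cut into five transverse slices, 1% TTC at 37 °C for 15 min; unstained area taken as infarct. Means SE.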

[9] = Antiapoptotic activity against hypoxia-induced Sprague-Dawley rat NRVM assessed as increase in bcl2 protein level at 1 umol/l by Western blot analysis; assay type: functional
How it was run: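 Myocytes were pretreated 12 h, then made hypoxic for 5 h and lysed at the end of hypoxia. Lysates were spun at 10,000 r/min for 10 min and protein quantified by BCA. Samples were transferred to PVDF and blocked 2 h at RT in TBS with 5% skim milk. For bcl-2, blots were probed 1 h at RT with rabbit anti-rat polyclonal antibody in TBS-T.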

[10] = test system: Rattus norvegicus; test: Cardioprotective effect in Sprague-Dawley rat myocardial infarction model assessed as decrease in infarct size at 60 mg/kg, ip treated 7 days before myocardial infarction surgery and after 2 days once daily by TTC staining; assay type: functional, organism-based; set-up: dose 60 mg/kg; details: Myocardium; how it was run: as §3
[11] = test system: Rattus norvegicus; test: Cardioprotective effect in Sprague-Dawley rat myocardial infarction model assessed as decrease in serum creatine kinase level at 15 to 60 mg/kg, ip treated 7 days before myocardial infarction surgery and after 2 days once daily; assay type: functional, organism-based; how it was run: as §2
[12] = Antiapoptotic activity against hypoxia-induced morphological changes in Sprague-Dawley rat NRVM assessed as decrease in nuclear condensation at 1 umol/l by Heochst dye relative to hypoxia induced control; assay type: functional
How it was run: (§4)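 Cultured neonatal rat ventricular myocytes (trypsin-dissociated, 2 h preplating, DMEM/10% FBS with 5-bromo-deoxyuridine, 37 °C, 5% CO₂) were pretreated 12 h with compound after 48 h culture, then made hypoxic for 5 h. Nuclei were Hoechst-stained to score shrinkage and condensation.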

[13] = Antiapoptotic activity against hypoxia-induced morphological changes in Sprague-Dawley rat NRVM assessed as decrease in nuclei shrunk at 1 umol/l by Heochst dye relative to hypoxia induced control; assay type: functional; how it was run: as §4
[14] = Antiapoptotic activity against hypoxia-induced Sprague-Dawley rat NRVM assessed as decrease in bax mRNA level at 1 umol/l by RT-PCR; assay type: functional
[15] = test system: Rattus norvegicus; test: Cardioprotective effect in Sprague-Dawley rat myocardial infarction model assessed as decrease in infarct size at 15 mg/kg, ip treated 7 days before myocardial infarction surgery and after 2 days once daily by TTC staining; assay type: functional, organism-based; set-up: dose 15 mg/kg; details: Myocardium; how it was run: as §3
[16] = Antiapoptotic activity against hypoxia-induced Sprague-Dawley rat NRVM assessed as decrease in caspase 3 mRNA level at 1 umol/l by RT-PCR; assay type: functional
[17] = test system: Rattus norvegicus; test: Cardioprotective effect in Sprague-Dawley rat myocardial infarction model assessed as decrease in serum LDH level at 15 to 60 mg/kg, ip treated 7 days before myocardial infarction surgery and after 2 days once daily; assay type: functional, organism-based; how it was run: as §2
[18] = test system: Rattus norvegicus; test: Cardioprotective effect in Sprague-Dawley rat myocardial infarction model assessed as increase in serum SOD level at 15 to 60 mg/kg, ip treated 7 days before myocardial infarction surgery and after 2 days once daily; assay type: functional, organism-based; how it was run: as §2

With `COC(=O)[C@@H](Cc1ccc2c(c1)OCO2)OC(C)=O` the Activity [1] was “Active”, the Activity [2] was “Active” and the Activity [3] was “Active”. The Activity [4] was “Active”.
With `CC(=O)O/C(=C\c1ccc(O)c(O)c1)C(=O)O` the Activity [5] was “Active”, the Activity [6] was “Active” and the Activity [7] was “Active”. The Activity [8] was “inactive”, the Activity [1] was “Active” and the Activity [9] was “Active”. The Activity [10] was “Active”, the Activity [11] was “Active” and the Activity [12] was “Active”. The Activity [13] was “Active”, the Activity [2] was “Active” and the Activity [14] was “Active”. For the same molecule, the Activity [15] was “inactive”, the Activity [16] was “Active” and the Activity [3] was “Active”. For the same molecule, the Activity [17] was “Active” and the Activity [18] was “Active”.
In the case of `COC(=O)C(Cc1ccc(OC(C)=O)c(OC(C)=O)c1)OC(C)=O` (racemic), the Activity [1] is reported as “Active” and the Activity [2] is reported as “Active”.
For `COC(=O)C(Cc1ccc2c(c1)OCO2)OC(C)=O` (racemic), the Activity [1] was “Active” and the Activity [2] was “Active”.
With `COC(=O)[C@@H](Cc1ccc(OC(C)=O)c(OC(C)=O)c1)OC(C)=O` the Activity [6] was “Active”, the Activity [7] was “Active” and the Activity [1] was “Active”. The Activity [9] was “Active”, the Activity [12] was “Active” and the Activity [13] was “Active”. The Activity [2] was “Active”, the Activity [14] was “Active” and the Activity [16] was “Active”. For the same molecule, the Activity [3] was “Active” and the Activity [4] was “Active”.
